# Test results reported in ChEMBL document CHEMBL4732095, “Novel naphthylamide derivatives as dual-target antifungal inhibitors: Design, synthesis and biological evaluation” (Eur J Med Chem, 2021).
# The source made the active and inactive calls. The rule behind the calls is not given here.
# Legend:
# [1] = system: Candida albicans SC5314; assay: Inhibition of SE/CYP51 in Candida albicans ATCC SC5314 assessed as lanosterol level at 0.125 ug/ml incubated for 48 hrs by LC/MS analysis; design: scale not given: the % may be the effect or the level left; conditions: dose 0.125 µg/ml
# Method in brief: (§1)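 C. albicans ATCC SC5314 cells exposed to drug at 0.125, 0.5 or 4 μg/mL for 48 h, alongside an untreated control. Sterols were extracted and analysed by LC-MS. Ergosterol, squalene, lanosterol, eburicol and unknown sterols are each given as % of total sterols, calculated from the peak area ratio of each component.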
# [2] = Toxicity in mouse infected with Candida albicans SC5314 assessed as change in spleen morphology administered via abdomen for 7 days by H and E staining based histological analysis; conditions: in vivo, ip, 168 h, time 7 day
# Method in brief: (§2)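 Mice infected with C. albicans SC5314 by subcutaneous abdominal injection, then randomized into saline, and two compound-treated groups. Treatment given by abdominal injection for 7 days, with body weight monitored. Heart, liver, spleen, lung, kidney and infected abdominal tissue harvested for H&E histology.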
# [3] = system: Candida albicans SC5314; assay: Inhibition of SE/CYP51 in Candida albicans ATCC SC5314 assessed as unknown sterol level at 0.5 ug/ml incubated for 48 hrs by LC/MS analysis (reference value: 3.5 %); design: scale not given: the % may be the effect or the level left; conditions: dose 0.5 µg/ml
# Method in brief: (§3)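 C. albicans SC5314 cells exposed to compound at 0.125, 0.5 or 4 μg/mL for 48 h, alongside untreated, fluconazole and naftifine controls. Sterols (ergosterol, squalene, lanosterol, eburicol, unknown) analysed by LC-MS. Each component expressed as percentage of total sterols from peak area ratios.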
# [4] = system: Candida albicans; assay: Antifungal activity against Candida albicans ATCC SC5314 assessed as edema cavitation at 4 ug/ml incubated for 72 hrs by TEM analysis; assay type: functional, organism-based; conditions: dose 4.0 µg/ml
# Method in brief: (§4)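 C. albicans SC5314 suspension prepared per NCCLS protocol, exposed to compound at 4 μg/mL and incubated at 35 °C. Sampled at 72 h and 144 h, with a 0 h reference. Samples fixed at 4 °C in 3% glutaraldehyde, washed in PBS, stained with uranium/osmium for 30 min, and imaged by transmission electron microscopy.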
# [5] = system: Candida albicans SC5314; assay: Inhibition of SE/CYP51 in Candida albicans ATCC SC5314 assessed as ergosterol level at 4 ug/ml incubated for 48 hrs by LC/MS analysis (reference value: 95.1 %); design: scale not given: the % may be the effect or the level left; conditions: dose 4.0 µg/ml; method in brief: as §3
# [6] = system: Candida albicans SC5314; assay: Inhibition of SE/CYP51 in Candida albicans ATCC SC5314 assessed as unknown sterol level at 4 ug/ml incubated for 48 hrs by LC/MS analysis (reference value: 3.5 %); design: scale not given: the % may be the effect or the level left; conditions: dose 4.0 µg/ml; method in brief: as §3
# [7] = system: Candida albicans SC5314; assay: Inhibition of SE/CYP51 in Candida albicans ATCC SC5314 assessed as eburicol level at 0.5 ug/ml incubated for 48 hrs by LC/MS analysis (reference value: 1.4 %); design: scale not given: the % may be the effect or the level left; conditions: dose 0.5 µg/ml; method in brief: as §3
# [8] = system: Candida albicans SC5314; assay: Inhibition of SE/CYP51 in Candida albicans ATCC SC5314 assessed as squalene level at 0.125 ug/ml incubated for 48 hrs by LC/MS analysis; design: scale not given: the % may be the effect or the level left; conditions: dose 0.125 µg/ml; method in brief: as §1
# [9] = system: Nakaseomyces glabratus; assay: Antifungal activity against Candida glabrata ATCC 0001 assessed as inhibition of microbial growth by NCCLS protocol based method; assay type: functional
# Method in brief: (§5)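 Broth MIC50 determined following NCCLS guidelines in Sabouraud medium, with fungal suspension in 24-well format. Compound tested at 0.0625, 0.125, 0.5, 1, 2, 4, 8 and 16 μg/mL. Plates cultured statically at 35 °C. MIC50 is the lowest concentration giving 50% growth inhibition. Naftifine and fluconazole served as positive controls.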
# [10] = system: Candida albicans; assay: Antifungal activity against Candida albicans ATCC SC5314 assessed as exfoliation of rough ER particles at 4 ug/ml incubated for 72 hrs by TEM analysis; assay type: functional, organism-based; conditions: dose 4.0 µg/ml; method in brief: as §4
# [11] = Inhibition of Candida albicans ATCC SC5314 SE incubated for 30 mins by spectrophotometric method
# Method in brief: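 Enzymes (SE, CYP51) extracted from C. albicans SC5314 using kits. 50 µg enzyme incubated with varying compound concentrations for 30 min at 37 °C in Tris pH 7.4, KCl, MgCl2, 2 mM NADPH, with squalene or eburicol as substrate. Reaction stopped with acetonitrile and centrifuged. Eburicol consumption (CYP51) read by HPLC. Squalene, after sulfuric acid/formaldehyde derivatization, read at 400 nm (SE). IC50 reported.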
# [12] = system: Candida albicans; assay: Antifungal activity against Candida albicans ATCC SC5314 assessed as appearance of disordered ridge arrangement in cytoplasm at 4 ug/ml incubated for 72 hrs by TEM analysis; assay type: functional, organism-based; conditions: dose 4.0 µg/ml; method in brief: as §4
# [13] = Toxicity in mouse infected with Candida albicans SC5314 assessed as change in body weight administered via abdomen for 7 days; conditions: in vivo, ip, 168 h, time 7 day; method in brief: as §2
# [14] = system: Candida albicans; assay: Antifungal activity against Candida albicans ATCC SC5314 assessed as disappearance of fungal cell boundaries at 4 ug/ml incubated for 72 hrs by TEM analysis; assay type: functional, organism-based; conditions: dose 4.0 µg/ml; method in brief: as §4
# [15] = system: Candida tropicalis; assay: Antifungal activity against Candida tropicalis ATCC 1369 assessed as inhibition of microbial growth by NCCLS protocol based method; assay type: functional; method in brief: as §5
# [16] = system: Candida albicans; assay: Antifungal activity against Candida albicans ATCC SC5314 assessed as irregular cell structure at 4 ug/ml incubated for 72 hrs by TEM analysis; assay type: functional, organism-based; conditions: dose 4.0 µg/ml; method in brief: as §4
# [17] = system: Candida albicans; assay: Antifungal activity against Candida albicans ATCC SC5314 assessed as cracked fungal cells at 4 ug/ml incubated for 144 hrs by TEM analysis; assay type: functional, organism-based; conditions: dose 4.0 µg/ml; method in brief: as §4
# [18] = system: Candida albicans SC5314; assay: Inhibition of SE/CYP51 in Candida albicans ATCC SC5314 assessed as squalene level at 0.5 ug/ml incubated for 48 hrs by LC/MS analysis; design: scale not given: the % may be the effect or the level left; conditions: dose 0.5 µg/ml; method in brief: as §3
SMILES,Activity [1],Activity [2],Activity [3],Activity [4],Activity [5],Activity [6],Activity [7],Activity [8],MIC50 [9],Activity [10],IC50 [11],Activity [12],Activity [13],Activity [14],MIC50 [15],Activity [16],Activity [17],Activity [18]
CC(NC(=O)c1cccc2ccccc12)C(=O)NC(Cn1ccnc1)C(=O)c1ccccc1 (stereo not given),2.8%,Non-Toxic,5.8%,Active,10.8%,6.2%,34%,7.9%,0.25 µg/mL,Active,0.961 µM,Active,Non-Toxic,Active,0.125 µg/mL,Active,Active,21.6%
O=C(NC(Cn1ccnc1)C(=O)NCc1ccncc1)c1ccc2ccccc2c1 (stereo not given),3.8%,Non-Toxic,4.8%,,13.2%,6.1%,37.9%,9.2%,0.125 µg/mL,,0.685 µM,,Non-Toxic,,0.25 µg/mL,,,14.5%
